Laboratory results reported in ChEMBL document CHEMBL2202967, “Synthesis, characterization and biological evaluation of ureidofibrate-like derivatives endowed with peroxisome proliferator-activated receptor activity” (J Med Chem, 2012).
The source made the active and inactive calls. The calls are words filed in the database; no cut-off is given here.

Assays:
[1] = target: T1, Peroxisome proliferator-activated receptor alpha (Homo sapiens, UniProt Q07869); assay: Agonist activity at human GAL4-fused PPARalpha ligand binding domain expressed in HepG2 cells after 20 hrs by luciferase reporter gene transactivation assay; type: cell-based
T1 sequence (Q07869 whole entry): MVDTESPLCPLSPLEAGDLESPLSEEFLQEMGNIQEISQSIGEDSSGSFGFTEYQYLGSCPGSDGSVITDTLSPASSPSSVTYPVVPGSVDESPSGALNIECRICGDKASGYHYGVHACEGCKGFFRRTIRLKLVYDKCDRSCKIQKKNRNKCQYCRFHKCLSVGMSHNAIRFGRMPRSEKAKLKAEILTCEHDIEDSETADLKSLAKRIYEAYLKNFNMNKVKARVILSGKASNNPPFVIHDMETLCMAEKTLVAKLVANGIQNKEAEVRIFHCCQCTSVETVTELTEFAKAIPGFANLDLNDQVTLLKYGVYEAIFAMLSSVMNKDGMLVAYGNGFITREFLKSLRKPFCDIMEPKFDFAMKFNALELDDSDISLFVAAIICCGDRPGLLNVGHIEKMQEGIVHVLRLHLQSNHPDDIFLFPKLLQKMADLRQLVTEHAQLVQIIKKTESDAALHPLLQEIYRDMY
Outline: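 HepG2 cells in MEM with 10% heat-inactivated FBS, seeded at 10⁵ cells/well and transfected after 24 h by calcium phosphate. Plasmids: Gal4-PPARα LBD (30 ng), pGal5TKpGL3 luciferase reporter (100 ng) and pCMVβgal (250 ng). Ligands added 4 h post-transfection, for 20 h, in triplicate. Luciferase read in cell extracts, with β-galactosidase activity measured alongside; experiments repeated at least twice.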

[2] = target: T2, Peroxisome proliferator-activated receptor gamma (Homo sapiens, UniProt P37231); assay: Agonist activity at human GAL4-fused PPARgamma ligand binding domain expressed in HepG2 cells after 20 hrs by luciferase reporter gene transactivation assay; type: cell-based
T2 sequence (P37231 whole entry): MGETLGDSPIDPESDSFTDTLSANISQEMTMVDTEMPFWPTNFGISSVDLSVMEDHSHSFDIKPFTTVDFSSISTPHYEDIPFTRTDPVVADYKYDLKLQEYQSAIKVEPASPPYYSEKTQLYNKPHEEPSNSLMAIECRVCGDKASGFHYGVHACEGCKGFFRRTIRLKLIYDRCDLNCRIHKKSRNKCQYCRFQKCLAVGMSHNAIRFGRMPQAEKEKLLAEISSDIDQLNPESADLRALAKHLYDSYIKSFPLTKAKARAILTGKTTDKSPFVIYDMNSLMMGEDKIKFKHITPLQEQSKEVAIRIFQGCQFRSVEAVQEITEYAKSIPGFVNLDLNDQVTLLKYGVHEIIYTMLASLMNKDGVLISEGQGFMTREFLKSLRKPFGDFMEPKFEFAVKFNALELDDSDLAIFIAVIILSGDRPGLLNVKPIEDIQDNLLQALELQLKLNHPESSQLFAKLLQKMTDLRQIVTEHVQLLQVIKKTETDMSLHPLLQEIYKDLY

[3] = target: T3, Peroxisome proliferator-activated receptor delta (Homo sapiens, UniProt Q03181); assay: Agonist activity at human GAL4-fused PPARdelta ligand binding domain expressed in COS-1 cells after 20 hrs by luciferase reporter gene transactivation assay; type: cell-based
T3 sequence (Q03181 whole entry): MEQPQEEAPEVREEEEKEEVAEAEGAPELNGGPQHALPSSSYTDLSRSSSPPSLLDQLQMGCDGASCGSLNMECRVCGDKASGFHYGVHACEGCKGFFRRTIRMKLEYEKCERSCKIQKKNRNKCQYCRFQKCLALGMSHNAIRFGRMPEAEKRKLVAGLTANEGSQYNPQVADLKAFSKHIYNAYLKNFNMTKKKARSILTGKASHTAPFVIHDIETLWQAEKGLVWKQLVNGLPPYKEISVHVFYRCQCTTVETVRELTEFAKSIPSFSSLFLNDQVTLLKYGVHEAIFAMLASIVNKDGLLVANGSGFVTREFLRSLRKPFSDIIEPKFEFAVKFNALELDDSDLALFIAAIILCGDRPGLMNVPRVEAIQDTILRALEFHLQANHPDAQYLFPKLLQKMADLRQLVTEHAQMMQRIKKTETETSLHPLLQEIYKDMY

[4] = test system: Mus musculus; assay: Reduction of body weight in high fat diet fed-induced obesity and insulin resistance C57Bl/6J mouse model at 10 mg/kg/day, po administered once daily for 2 weeks relative to control; type: functional
Outline: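 Male C57Bl/6J mice, 6 weeks old, on high-fat diet for 16 weeks. Then dosed once daily for 2 weeks by oral gavage in 0.5% hypromellose; doses chosen in a preliminary dose-finding study. Body weight measured at end of treatment versus HFD controls, 6 mice per group.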

[5] = test system: Mus musculus; assay: Reduction of visceral fat weight in high fat diet fed-induced obesity and insulin resistance C57Bl/6J mouse model at 10 mg/kg/day, po administered once daily for 2 weeks measured on day 12 by in vivo magnetic resonance imaging analysis; type: functional, organism-based
Outline: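 Mice fed a high-fat diet for 16 weeks were gavaged daily for 2 weeks in 0.5% hypromellose. Under 1% isoflurane they were scanned at 4.7 T with sixteen 1 mm axial T1-weighted slices from kidneys to bladder. Visceral fat was expressed as percentage of total image area, 3 mice per group.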

[6] = target: T4, Peroxisome proliferator-activated receptor alpha (Homo sapiens) (UniProt Q07869); assay: Agonist activity at human GAL4-fused PPARalpha ligand binding domain expressed in HepG2 cells after 20 hrs by luciferase reporter gene transactivation assay relative to WY14643; type: cell-based
T4 sequence (whole entry): T1 sequence (Q07869 whole entry)
Outline: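 GAL4-human PPARα LBD chimera (30 ng) with Gal5-TK luciferase reporter (100 ng) and pCMVβgal (250 ng), calcium-phosphate transfected into HepG2 (MEM, 10% FBS) seeded 10⁵ cells/well. Ligands added 4 h post-transfection for 20 h, in triplicate. Luciferase read in cell extracts, normalised to β-galactosidase activity. Experiments repeated at least twice.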

[7] = target: T2, Peroxisome proliferator-activated receptor gamma; assay: Binding affinity to PPARgamma ligand binding domain by isothermal titration calorimetry
[8] = target: T5, Peroxisome proliferator-activated receptor gamma (Homo sapiens) (UniProt P37231); details: BL21-DE3
T5 sequence (whole entry): T2 sequence (P37231 whole entry)

[9] = test system: Mus musculus; assay: Induction of PPARalpha-mediated upregulation of Acadm mRNA expression in liver of high fat diet fed-induced obesity and insulin resistance C57Bl/6J mouse model at 100 mg/kg/day, po administered once daily for 2 weeks by real time qPCR analysis; type: functional, organism-based
Outline: (§1)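 Livers came from mice fed a high-fat diet for 16 weeks, then gavaged once daily for 2 weeks in 0.5% hypromellose, and were snap-frozen at sacrifice. Total RNA was extracted with Trizol and cleaned up on RNeasy columns. 1 μg RNA was used for mRNA quantitation.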

[10] = test system: Mus musculus; assay: Induction of PPARalpha-mediated upregulation of Acadl mRNA expression in liver of high fat diet fed-induced obesity and insulin resistance C57Bl/6J mouse model at 100 mg/kg/day, po administered once daily for 2 weeks by real time qPCR analysis; type: functional, organism-based; outline: as §1
[11] = test system: Mus musculus; assay: Induction of PPARalpha-mediated upregulation of Acox1 mRNA expression in liver of high fat diet fed-induced obesity and insulin resistance C57Bl/6J mouse model at 100 mg/kg/day, po administered once daily for 2 weeks by real time qPCR analysis; type: functional, organism-based; outline: as §1
[12] = test system: Mus musculus; assay: Increase in liver weight in high fat diet fed-induced obesity and insulin resistance C57Bl/6J mouse model at 100 mg/kg/day, po administered once daily for 2 weeks; type: functional, organism-based
[13] = Solubility of the compound in HEPES buffer; type: physicochemical
[14] = test system: HT-29; assay: Antitumor activity against human HT-29 cells assessed as inhibition of cell proliferation after 1 day by MTT assay; type: functional, cell-based; details: HT-29, 24 h
Outline: (§2)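 MTT assay with 10,000 cells/well seeded on day 1. Ligands added on day 2 at 1, 5, 10, 50 and 100 μM, from 20 mM DMSO stocks, for 1 or 2 days. Six replicate wells per drug, untreated control column. IC50 is the concentration giving 0.5 fraction affected versus untreated controls, taken from dose–effect curves. Each experiment in triplicate.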

[15] = test system: HCT-15; assay: Antitumor activity against human HCT15 cells assessed as inhibition of cell proliferation after 1 day by MTT assay; type: functional, cell-based; details: HCT-15, 24 h; outline: as §2
[16] = test system: LoVo; assay: Antitumor activity against human LoVo cells assessed as inhibition of cell proliferation after 1 day by MTT assay; type: functional, cell-based; details: 24 h; outline: as §2
[17] = test system: HT-29; assay: Antitumor activity against human HT-29 cells assessed as inhibition of cell proliferation after 2 days by MTT assay; type: functional, cell-based; details: HT-29, 48 h; outline: as §2
[18] = test system: HCT-15; assay: Antitumor activity against human HCT15 cells assessed as inhibition of cell proliferation after 2 days by MTT assay; type: functional, cell-based; details: HCT-15, 48 h; outline: as §2
[19] = test system: LoVo; assay: Antitumor activity against human LoVo cells assessed as inhibition of cell proliferation after 2 days by MTT assay; type: functional, cell-based; details: 48 h; outline: as §2
[20] = test system: HT-29; assay: Induction of apoptosis in human HT-29 cells at IC50 by Annexin V-FITC/propidium iodide staining based flow cytometry; type: functional, cell-based; details: TDE = time-dependent effect

EC50 ([3]; read-out: EC50) | Emax [6] | EC50 ([1]; read-out: EC50) | EC50 ([2]; read-out: EC50) | Kd [7] | SMILES | EC50 ([1]; hepg2) | other results
130 nM | 93% | 25 nM | 150 nM | 1500 nM | CCCCCCCN(CCc1ccc(O[C@H](C)C(=O)O)cc1)c1nc2ccccc2o1 | – | deltaT [8]: 2 °C
– | – | – | – | – | Cc1cccc(Nc2cc(Cl)nc(SCC(=O)O)n2)c1C [PIRINIXIC ACID] | – | EC50 ([2]; hepg2): Not Active
– | – | – | – | – | CC(C)OC(=O)C(C)(C)Oc1ccc(C(=O)c2ccc(Cl)cc2)cc1 | – | Activity [9]: Active; Activity [10]: Active; Activity [11]: Active; Activity [12]: Active
570 nM | 87% | 122 nM | 800 nM | 7700 nM | CCCCCCCN(CCc1ccc(OCC(=O)O)cc1)c1nc2ccccc2o1 | – | –
850 nM | 78% | 620 nM | 2300 nM | 3300 nM | CCCCCCCN(CCc1ccc(O[C@@H](C)C(=O)O)cc1)c1nc2ccccc2o1 | – | deltaT [8]: 2 °C
– | – | – | – | – | Cc1c(C)c2c(c(C)c1O)CCC(C)(COc1ccc(CC3SC(=O)NC3=O)cc1)O2 (centres undefined) [TROGLITAZONE] | – | IC50 [14]: > 100000 nM; IC50 [15]: > 100000 nM; IC50 [16]: > 100000 nM; IC50 [17]: 50000 nM; IC50 [18]: 50900 nM; IC50 [19]: 65000 nM; Activity [20]: tde

SMILES | EC50 ([3]; read-out: EC50) | Emax [6] | EC50 ([1]; read-out: EC50) | EC50 ([2]; read-out: EC50) | Kd [7] | EC50 ([1]; hepg2) | other results
CCCc1c(OCCCOc2ccc(OCC(=O)O)cc2)ccc(C(C)=O)c1O | 21 nM | – | – | – | – | Not Active | EC50 ([2]; hepg2): Not Active
CN(CCOc1ccc(CC2SC(=O)NC2=O)cc1)c1ccccn1 (centres undefined) [ROSIGLITAZONE] | – | inactive | – | – | – | Not Active | inhibition [4]: inactive; inhibition [5]: inactive
CCCCCCCN(CCc1ccc(O[C@H](Cc2ccccc2)C(=O)O)cc1)c1nc2ccccc2o1.NC1CCCCC1 | – | – | 1720 nM | 2700 nM | – | – | EC50 ([3]; cos-1): Not Active; solubility [13]: Insoluble
CCCCCCCN(CCc1ccc(O[C@@H](Cc2ccccc2)C(=O)O)cc1)c1nc2ccccc2o1.NC1CCCCC1 | – | – | – | 1700 nM | – | Not Active | EC50 ([3]; cos-1): Not Active; solubility [13]: Insoluble
